Laboratory results as given in ChEMBL document CHEMBL2417506, “Synthesis and antiprotozoal activity of original porphyrin precursors and derivatives” (Eur J Med Chem, 2013).
Calls of active or inactive are those of the source. The calls are words filed in the database; no cut-off is given here.

Columns and labels:
Mus musculus [1] = experiment: Toxicity in chloroquine-sensitive Plasmodium berghei NK-173 infected Swiss albino mouse assessed as death day at 100 mg/kg, ip bid for 3 days measured up to 4 days; assay type: organism-based; design: dose 100 mg/kg, route intraperitoneal; conditions: in vivo
Method in brief: (§1)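 Female Swiss albino mice (18–20 g) were infected i.v. on day 0 with 10^6 parasitized RBC in 0.2 ml PBS from a donor mouse, in groups of 10. Dosing was i.p. over days 0–3 and stopped if toxicity appeared. Chloroquine control was 100 µmoles/kg. Giemsa tail smears and RBC counts were taken on days 4, 7, 8, 9, 10 and 14. Mice were followed for deaths.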

[2] = tested on: Trypanosoma brucei brucei; experiment: Trypanocidal activity against Trypanosoma brucei brucei by drug incubation infectivity test; assay type: functional; conditions: read-out: MEC
Plasmodium berghei [3] = experiment: Antimalarial activity against chloroquine-sensitive Plasmodium berghei NK-173 infected in Swiss albino mouse assessed as host survival at 100 mg/kg, ip bid for 3 days measured on day 30; assay type: functional; conditions: NK-173, ip, route intraperitoneal; method in brief: as §1
Plasmodium falciparum = experiment: Antimalarial activity against Plasmodium falciparum 3D7 infected in human O positive erythrocytes assessed as reduction of parasite growth after 24 to 44 hrs by Giemsa staining; assay type: functional, organism-based
Method in brief: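 Sorbitol-synchronized ring-stage 3D7 parasites in O+ erythrocytes (5% v/v suspension, 0.5% parasitemia) exposed to compounds from DMSO stock for 44 h at 37 °C. Growth measured by pLDH ELISA after freeze-thaw hemolysis and by Giemsa thin smears at 24 and 44 h, counting at least 5000 erythrocytes. Expressed as % reduction against medium-only control.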

[4] = Cytotoxicity against Swiss mouse peritoneal macrophages at 20 uM after 5 days by MTT assay; assay type: cell-based, Peritoneal macrophage cell
Method in brief: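 Thioglycolate-elicited peritoneal macrophages from female Swiss mice, 5 × 10^4/well in RPMI 1640 with 10% FCS, 25 mM Hepes and 2 mM L-glutamine. Washed at 4 h to remove fibroblasts. Drug-containing medium added at 48 h, stopped at day 5. Viability read by MTT.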

Plasmodium berghei [5] = experiment: Antimalarial activity against chloroquine-sensitive Plasmodium berghei NK-173 infected in Swiss albino mouse assessed as host survival at 38.5 mg/kg, ip administered 4 times per day for 3 days measured on day 30; assay type: functional; conditions: NK-173, ip, route intraperitoneal; method in brief: as §1
Plasmodium berghei [6] = experiment: Antimalarial activity against chloroquine-sensitive Plasmodium berghei NK-173 infected in Swiss albino mouse assessed as quantal survival at 38.5 mg/kg, ip administered 4 times per day for 3 days measured on day 7; assay type: functional, organism-based; design: dose 38.5 mg/kg; method in brief: as §1
Leishmania donovani [7] = experiment: Antileishmanial activity against amastigotes forms of Leishmania donovani MHOM/ET/67/HU3 infected in Swiss mouse peritoneal macrophages at 20 uM after 5 days; assay type: functional, organism-based
Method in brief: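 Peritoneal macrophages from female Swiss mice (18–20 g) infected after 24 h with stationary-phase L. donovani promastigotes at 10 parasites per macrophage. Free promastigotes removed at 18 h, then amastigotes treated. Medium with drug renewed at 48 h, stopped at day 5. Percentage of infected macrophages scored microscopically after Giemsa staining. Run in triplicate.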

Mus musculus [8] = experiment: Toxicity in chloroquine-sensitive Plasmodium berghei NK-173 infected Swiss albino mouse assessed as mortality at 38.5 mg/kg, ip qd for 3 days measured up to 4 days; assay type: organism-based; design: dose 38.5 mg/kg, route intraperitoneal; conditions: in vivo; method in brief: as §1
Plasmodium berghei [9] = experiment: Antimalarial activity against chloroquine-sensitive Plasmodium berghei NK-173 infected in Swiss albino mouse assessed as quantal survival at 100 mg/kg, ip bid for 3 days measured on day 14; assay type: functional, organism-based; design: dose 100 mg/kg; method in brief: as §1
Plasmodium berghei [10] = experiment: Antimalarial activity against chloroquine-sensitive Plasmodium berghei NK-173 infected in Swiss albino mouse assessed as quantal survival at 38.5 mg/kg, ip qd for 3 days measured on day 7; assay type: functional, organism-based; design: dose 38.5 mg/kg; method in brief: as §1
Plasmodium berghei [11] = experiment: Antimalarial activity against chloroquine-sensitive Plasmodium berghei NK-173 infected in Swiss albino mouse assessed as reduction parasitemia at 76.9 mg/kg, […] by Giemsa staining relative to control; assay type: functional; design: scale not given: the % may be the effect or the level left; conditions: route intraperitoneal
Mus musculus [12] = experiment: Toxicity in chloroquine-sensitive Plasmodium berghei NK-173 infected Swiss albino mouse assessed as mortality at 38.5 mg/kg, ip administered 4 times per day for 3 days measured up to 4 days; assay type: organism-based; design: dose 38.5 mg/kg, route intraperitoneal; conditions: in vivo; method in brief: as §1
Plasmodium berghei [13] = experiment: Antimalarial activity against chloroquine-sensitive Plasmodium berghei NK-173 infected in Swiss albino mouse assessed as quantal survival at 76.9 mg/kg, ip qd for 3 days measured on day 14; assay type: functional, organism-based; design: dose 76.9 mg/kg; method in brief: as §1
Plasmodium berghei [14] = experiment: Antimalarial activity against chloroquine-sensitive Plasmodium berghei NK-173 infected in Swiss albino mouse assessed as host survival at 38.5 mg/kg, ip qd for 3 days measured on day 30; assay type: functional; conditions: NK-173, ip, route intraperitoneal; method in brief: as §1
Plasmodium berghei [15] = experiment: Antimalarial activity against chloroquine-sensitive Plasmodium berghei NK-173 infected in Swiss albino mouse assessed as quantal survival at 76.9 mg/kg, ip qd for 3 days measured on day 7; assay type: functional, organism-based; design: dose 76.9 mg/kg; method in brief: as §1
Plasmodium berghei [16] = experiment: Antimalarial activity against chloroquine-sensitive Plasmodium berghei NK-173 infected in Swiss albino mouse assessed as quantal survival at 38.5 mg/kg, ip qd for 3 days measured on day 9; assay type: functional, organism-based; design: dose 38.5 mg/kg; method in brief: as §1
Plasmodium berghei [17] = experiment: Antimalarial activity against chloroquine-sensitive Plasmodium berghei NK-173 infected in Swiss albino mouse assessed as quantal survival at 38.5 mg/kg, ip administered 4 times per day for 3 days measured on day 8; assay type: functional, organism-based; design: dose 38.5 mg/kg; method in brief: as §1
Leishmania donovani [18] = experiment: Antileishmanial activity against promastigote forms of Leishmania donovani MHOM/ET/67/HU3 after 3 days by MTT assay; assay type: functional, organism-based; conditions: MHOM/ET/67/HU3, 72 h
Method in brief: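 Log-phase promastigotes at 10^6 cells/mL in supplemented M-199. Serial dilutions gave final concentrations of 100 µM to 50 nM, in triplicate. Incubated 3 days at 27 °C, dark, 5% CO2. Viability read by MTT reduction, with Triton X100/HCl lysis and absorbance at 570 nm. IC50 ± SD.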

Plasmodium berghei [19] = experiment: Antimalarial activity against chloroquine-sensitive Plasmodium berghei NK-173 infected in Swiss albino mouse assessed as quantal survival at 38.5 mg/kg, ip qd for 3 days measured on day 10; assay type: functional, organism-based; design: dose 38.5 mg/kg; method in brief: as §1
Plasmodium berghei [20] = experiment: Antimalarial activity against chloroquine-sensitive Plasmodium berghei NK-173 infected in Swiss albino mouse assessed as host survival at 76.9 mg/kg, ip qd for 3 days measured on day 30; assay type: functional; conditions: NK-173, ip, route intraperitoneal; method in brief: as §1
Mus musculus [21] = experiment: Toxicity in chloroquine-sensitive Plasmodium berghei NK-173 infected Swiss albino mouse assessed as mortality at 76.9 mg/kg, ip qd for 3 days measured up to 4 days; assay type: organism-based; design: dose 76.9 mg/kg, route intraperitoneal; conditions: in vivo; method in brief: as §1
Plasmodium berghei [22] = experiment: Antimalarial activity against chloroquine-sensitive Plasmodium berghei NK-173 infected in Swiss albino mouse assessed as quantal survival at 38.5 mg/kg, ip administered 4 times per day for 3 days measured on day 14; assay type: functional, organism-based; design: dose 38.5 mg/kg; method in brief: as §1
Plasmodium berghei [23] = experiment: Antimalarial activity against chloroquine-sensitive Plasmodium berghei NK-173 infected in Swiss albino mouse assessed as quantal survival at 76.9 mg/kg, ip qd for 3 days measured on day 10; assay type: functional, organism-based; design: dose 76.9 mg/kg; method in brief: as §1
Plasmodium berghei [24] = experiment: Antimalarial activity against chloroquine-sensitive Plasmodium berghei NK-173 infected in Swiss albino mouse assessed as reduction parasitemia at 38.5 mg/kg, ip qd […] by Giemsa staining relative to control; assay type: functional; design: scale not given: the % may be the effect or the level left; conditions: route intraperitoneal
Method in brief: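 Four-day Peters test in female Swiss albino mice (18–20 g), groups of 10. Infected i.v. on day 0 with 10^6 parasitized RBC in 0.2 ml PBS, then dosed i.p. on days 0–3, stopped if toxicity appeared. Parasitemia read from Giemsa-stained tail-blood smears and reported as % reduction at day 4.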

Plasmodium berghei [25] = experiment: Antimalarial activity against chloroquine-sensitive Plasmodium berghei NK-173 infected in Swiss albino mouse assessed as quantal survival at 38.5 mg/kg, ip qd for 3 days measured on day 14; assay type: functional, organism-based; design: dose 38.5 mg/kg; method in brief: as §1

## COc1cc(-c2c3nc(c(N4C(=O)CC[C@H]4C(=O)O)c4ccc([nH]4)c(-c4cc(OC)c(OC)c(OC)c4)c4nc(cc5ccc2[nH]5)C=C4)C=C3)cc(OC)c1OC
Mus musculus [1]
  Time: 2 days
[2]
  minimal effective concentration: 25 µM
Plasmodium berghei [3]
  survival at 100 mg/kg: 0%
Plasmodium falciparum
  IC50: 0.02 µM
[4]
  CC50 at 120 h: > 100 µM
Plasmodium berghei [5]
  survival at 38.5 mg/kg: 0%
Plasmodium berghei [6]
  Survival: Active
Leishmania donovani [7]
  Activity: inactive
Mus musculus [8]
  Activity: Non-toxic
Plasmodium berghei [9]
  Survival: inactive
Plasmodium berghei [10]
  Survival: Active
Plasmodium berghei [11]
  Activity: 40%
Mus musculus [12]
  Activity: Non-toxic
Plasmodium berghei [13]
  Survival: inactive
Plasmodium berghei [14]
  survival at 38.5 mg/kg: 0%
Plasmodium berghei [15]
  Survival: Active
Plasmodium berghei [16]
  Survival: inactive
Plasmodium berghei [17]
  Survival: Active
Leishmania donovani [18]
  IC50: 57.2 µM
Plasmodium berghei [19]
  Survival: inactive
Plasmodium berghei [20]
  survival at 76.9 mg/kg: 0%
Mus musculus [21]
  Activity: Non-toxic
Plasmodium berghei [22]
  Survival: inactive
Plasmodium berghei [23]
  Survival: inactive
Plasmodium berghei [24]
  Activity: 0%
Plasmodium berghei [25]
  Survival: inactive
